Laboratory results taken from ChEMBL document CHEMBL1151929, “Synthesis and antiviral activity evaluation of acyclic 2'-azanucleosides bearing a phosphonomethoxy function in the side chain” (Bioorg Med Chem, 2009).
Activity calls are given as the source filed them.

Key:
Assay type in all cases: functional, organism-based
Human alphaherpesvirus 1 [1] = assay: Antiviral activity against HSV1 KOS infected in HEL cells assessed as reduction of virus-induced cytopathic effect at 10 to 100 ug/ml
Human alphaherpesvirus 2 = assay: Antiviral activity against HSV2 G infected in HEL cells assessed as reduction of virus-induced cytopathic effect at 10 to 100 ug/ml; details: strain G
Human alphaherpesvirus 1 [2] = assay: Antiviral activity against acyclovir-resistant thymidine kinase-deficient HSV1 KOS infected in HEL cells assessed as reduction of virus-induced cytopathic effect at 10 to 100 ug/ml
Vaccinia virus = assay: Antiviral activity against Vaccinia virus Lederle infected in HEL cells assessed as reduction of virus-induced cytopathic effect at 10 to 100 ug/ml; details: Orthopoxvirus vaccinia
[3] = test system: Vesicular stomatitis virus; assay: Antiviral activity against VSV infected in HEL cells assessed as reduction of virus-induced cytopathic effect at 10 to 100 ug/ml
[4] = test system: Vesicular stomatitis virus; assay: Antiviral activity against VSV infected in human HeLa cells assessed as reduction of virus-induced cytopathic effect at 10 to 100 ug/ml
Summary of the method: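 Confluent HeLa cell cultures were inoculated with 100 CCID50 of VSV and allowed to adsorb for 1–2 h. Unbound virus was removed and cultures were incubated with varying compound concentrations. CPE was scored visually when complete in untreated infected controls. EC50 is the concentration reducing CPE by 50%.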

Coxsackievirus B4 [5] = assay: Antiviral activity against Coxsackievirus B4 infected in human HeLa cells assessed as reduction of virus-induced cytopathic effect at 10 to 100 ug/ml
Summary of the method: (§1)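 Confluent cell monolayers in 96-well plates inoculated with 100 CCID50 of virus; 1–2 h adsorption, residual virus removed, then incubated with varying compound concentrations. CPE scored visually once complete in untreated infected controls; EC50 = concentration reducing virus-induced cytopathicity by 50%. Highest subtoxic concentrations tested 10–100 μg/mL.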

[6] = test system: Respiratory syncytial virus; assay: Antiviral activity against RSV Long infected in human HeLa cells assessed as reduction of virus-induced cytopathic effect at 10 to 100 ug/ml; summary of the method: as §1
Human respirovirus 3 = assay: Antiviral activity against Parainfluenza virus 3 infected in african green monkey Vero cells assessed as reduction of virus-induced cytopathic effect at 10 to 100 ug/ml; summary of the method: as §1
[7] = test system: Mammalian orthoreovirus 1; assay: Antiviral activity against Reovirus 1 infected in african green monkey Vero cells assessed as reduction of virus-induced cytopathic effect at 10 to 100 ug/ml; summary of the method: as §1
Sindbis virus = assay: Antiviral activity against Sindbis virus infected in african green monkey Vero cells assessed as reduction of virus-induced cytopathic effect at 10 to 100 ug/ml; summary of the method: as §1
Coxsackievirus B4 [8] = assay: Antiviral activity against Coxsackievirus B4 infected in african green monkey Vero cells assessed as reduction of virus-induced cytopathic effect at 10 to 100 ug/ml; summary of the method: as §1
Punta Toro virus = assay: Antiviral activity against Punta Toro virus infected in african green monkey Vero cells assessed as reduction of virus-induced cytopathic effect at 10 to 100 ug/ml; summary of the method: as §1
Human betaherpesvirus 5 [9] = assay: Antiviral activity against HCMV AD169 infected in HEL cells assessed as reduction of virus plaque formation at 10 to 100 ug/ml
Summary of the method: (§2)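 HEL fibroblasts in 96-well plates infected with 100 PFU HCMV; 1–2 h adsorption, residual virus removed, incubation with varying compound concentrations. EC50 taken as concentration reducing viral plaque formation by 50%. Highest subtoxic concentrations 10–100 μg/mL.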

Human betaherpesvirus 5 [10] = assay: Antiviral activity against HCMV Davis infected in HEL cells assessed as reduction of virus plaque formation at 10 to 100 ug/ml; summary of the method: as §2
Human alphaherpesvirus 3 [11] = assay: Antiviral activity against Varicella Zoster virus Oka infected in HEL cells assessed as reduction in viral plaque formation at 10 to 100 ug/ml
Human alphaherpesvirus 3 [12] = assay: Antiviral activity against thymidine kinase-deficient Varicella Zoster virus 07/1 infected in HEL cells assessed as reduction in viral plaque formation at 10 to 100 ug/ml
Feline coronavirus = assay: Antiviral activity against Feline coronavirus infected in cat CRFK cells assessed as effect on cell viability at 10 to 100 ug/ml by MTS assay
Summary of the method: (§3)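 CRFK feline kidney cells, confluent in 96-well plates, infected with 100 CCID50; after 1–2 h adsorption, inoculum removed and cultures kept with varying compound concentrations until CPE complete in untreated virus controls. Cell viability read by colorimetric formazan-based MTS assay; EC50 = concentration reducing virus-induced cytopathicity by 50%. Top subtoxic concentrations 10–100 μg/mL.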

Felid alphaherpesvirus 1 = assay: Antiviral activity against Feline herpesvirus infected in cat CRFK cells assessed as effect on cell viability at 10 to 100 ug/ml by MTS assay; summary of the method: as §3

Measured: Activity

Cc1ccc(S(=O)(=O)N(CCOCP(=O)(O)O)Cn2cc(F)c(=O)[nH]c2=O)cc1
inactive: Human alphaherpesvirus 1 [1] | Human alphaherpesvirus 2 | Human alphaherpesvirus 1 [2] | Vaccinia virus | [3] | [4] | Coxsackievirus B4 [5] | [6] | Human respirovirus 3 | [7] | Sindbis virus | Coxsackievirus B4 [8] | Punta Toro virus | Human betaherpesvirus 5 [9] | Human betaherpesvirus 5 [10] | Human alphaherpesvirus 3 [11] | Human alphaherpesvirus 3 [12] | Feline coronavirus | Felid alphaherpesvirus 1

Cc1ccc(S(=O)(=O)N(CCOCP(=O)(O)O)Cn2cc(C)c(=O)[nH]c2=O)cc1
inactive: Human alphaherpesvirus 1 [1] | Human alphaherpesvirus 2 | Human alphaherpesvirus 1 [2] | Vaccinia virus | [3] | [4] | Coxsackievirus B4 [5] | [6] | Human respirovirus 3 | [7] | Sindbis virus | Coxsackievirus B4 [8] | Punta Toro virus | Human betaherpesvirus 5 [9] | Human betaherpesvirus 5 [10] | Human alphaherpesvirus 3 [11] | Human alphaherpesvirus 3 [12] | Feline coronavirus | Felid alphaherpesvirus 1

Cc1ccc(S(=O)(=O)N(CCOCP(=O)(O)O)Cn2ccc(=O)[nH]c2=O)cc1
inactive: Human alphaherpesvirus 1 [1] | Human alphaherpesvirus 2 | Human alphaherpesvirus 1 [2] | Vaccinia virus | [3] | [4] | Coxsackievirus B4 [5] | [6] | Human respirovirus 3 | [7] | Sindbis virus | Coxsackievirus B4 [8] | Punta Toro virus | Human betaherpesvirus 5 [9] | Human betaherpesvirus 5 [10] | Human alphaherpesvirus 3 [11] | Human alphaherpesvirus 3 [12] | Feline coronavirus | Felid alphaherpesvirus 1

Cc1ccc(S(=O)(=O)N(CCOCP(=O)(O)O)Cn2ccc(N)nc2=O)cc1
inactive: Human alphaherpesvirus 1 [1] | Human alphaherpesvirus 2 | Human alphaherpesvirus 1 [2] | Vaccinia virus | [3] | [4] | Coxsackievirus B4 [5] | [6] | Human respirovirus 3 | [7] | Sindbis virus | Coxsackievirus B4 [8] | Punta Toro virus | Human betaherpesvirus 5 [9] | Human betaherpesvirus 5 [10] | Human alphaherpesvirus 3 [11] | Human alphaherpesvirus 3 [12] | Feline coronavirus | Felid alphaherpesvirus 1
